This is an account of results in ChEMBL document CHEMBL1159098, “A new series of flavones, thioflavones, and flavanones as selective monoamine oxidase-B inhibitors” (Bioorg Med Chem, 2010).

In data set [1] the target is T1, Amine oxidase [flavin-containing] A (Homo sapiens, UniProt P21397).
T1 sequence (P21397 whole entry): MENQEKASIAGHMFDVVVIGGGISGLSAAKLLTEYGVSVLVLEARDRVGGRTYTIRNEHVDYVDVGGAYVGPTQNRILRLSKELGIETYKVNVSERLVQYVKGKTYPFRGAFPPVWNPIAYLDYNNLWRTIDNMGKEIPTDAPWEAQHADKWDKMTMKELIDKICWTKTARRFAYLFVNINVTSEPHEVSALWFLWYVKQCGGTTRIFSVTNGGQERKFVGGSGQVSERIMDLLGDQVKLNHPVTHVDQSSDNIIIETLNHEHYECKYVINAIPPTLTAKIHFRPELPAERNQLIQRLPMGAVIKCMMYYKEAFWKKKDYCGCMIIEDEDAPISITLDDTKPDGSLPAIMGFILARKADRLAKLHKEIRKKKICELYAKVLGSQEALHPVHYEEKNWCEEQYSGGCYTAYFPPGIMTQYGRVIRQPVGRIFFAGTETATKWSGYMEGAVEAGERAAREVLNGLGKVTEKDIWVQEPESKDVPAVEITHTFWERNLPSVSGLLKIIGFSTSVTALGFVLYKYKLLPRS
Nature of the data set: Inhibition of human recombinant MAOA expressed in BTI-TN-5B1-4 cells at 100 uM by para-tyramine oxidation assay. The format is cell-based. The settings on record: for inhibition (INH): human, bti-tn-5b1-4, 100 µM; for inhibition at 100 µM: BTI-TN-5B1-4, human.

Data set [2] addresses T2, Amine oxidase [flavin-containing] B (Homo sapiens, UniProt P27338).
T2 sequence (P27338 whole entry): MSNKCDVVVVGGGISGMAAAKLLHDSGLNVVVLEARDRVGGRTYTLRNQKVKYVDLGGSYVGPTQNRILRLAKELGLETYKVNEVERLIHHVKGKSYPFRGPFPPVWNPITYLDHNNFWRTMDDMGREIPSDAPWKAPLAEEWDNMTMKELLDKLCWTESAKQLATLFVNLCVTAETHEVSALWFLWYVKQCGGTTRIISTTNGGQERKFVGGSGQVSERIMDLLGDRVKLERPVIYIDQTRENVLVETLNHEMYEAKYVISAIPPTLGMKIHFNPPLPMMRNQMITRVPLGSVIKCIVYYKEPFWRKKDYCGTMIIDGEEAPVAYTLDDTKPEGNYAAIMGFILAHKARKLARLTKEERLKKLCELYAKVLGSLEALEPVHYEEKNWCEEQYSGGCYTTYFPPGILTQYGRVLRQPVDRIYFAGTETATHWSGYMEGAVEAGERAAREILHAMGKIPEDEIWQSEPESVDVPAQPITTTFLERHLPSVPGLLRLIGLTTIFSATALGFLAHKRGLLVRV
The format is cell-based, BTI-TN-5B1-4.

The species entered for the next data set is Homo sapiens. Description: Selectivity for human MAOB over human MAOA. Summed up:
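Selectivity index = IC50(hMAO-A)/IC50(hMAO-B), both from Amplex Red/p-tyramine fluorimetric assays on insect-cell recombinant enzymes.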

The target of data set [3] is T2, Amine oxidase [flavin-containing] B. Description: Inhibition of human recombinant MAOB expressed in BTI-TN-5B1-4 cells at 100 uM by para-tyramine oxidation assay. The class given is cell-based. The settings on record: BTI-TN-5B1-4, human.

Regarding `Cc1ccc(-c2cc(=O)c3ccccc3o2)cc1`, in data set [1], the “inhibition (INH)” value was “Not Active”. Besides, the IC50 (in general, the concentration that inhibits the measured activity by half) in data set [2] was 2380 nM. Further, in the data set filed under Homo sapiens, the Ratio IC50 was over 42.
Taken in the same sequence, the figures for `COc1ccc2c(=O)cc(-c3ccc(C)cc3)oc2c1` were “Not Active”, 11300 nM and over 8.8.
For `COc1ccc2c(=O)cc(-c3ccc(F)cc3)oc2c1`, the “inhibition (INH)” value in data set [1] was “Not Active”. This molecule showed an IC50 in data set [2] of 5140 nM. For the same molecule, the Ratio IC50 in the data set filed under Homo sapiens is over 19.
In the case of `O=c1cc(-c2ccc(F)cc2)oc2ccccc12`, the inhibition at 100 µM in data set [1] and in data set [3] was 40% in each case.
Take `Cc1ccc(-c2cc(=S)c3ccccc3o2)cc1`: in data set [1], the “inhibition (INH)” value is recorded as “Not Active”. The molecule further had an IC50 in data set [2] of 6690 nM. Besides, the Ratio IC50 in the data set listed under Homo sapiens was over 15.
For the molecule `Cc1ccc(-c2cc(=O)c3ccc(C)cc3o2)cc1`, the inhibition at 100 µM in data set [1] and in data set [3] was 40% throughout.
With `Fc1ccc2c(=S)cc(-c3ccccc3)oc2c1`, the inhibition at 100 µM in data set [1] and in data set [3] was 40% each time.
`Cc1ccc(-c2cc(=S)c3ccc(C)cc3o2)cc1`: in data set [1], the “inhibition (INH)” value is on record as “Not Active”. This molecule also registered a 50% inhibitory concentration (IC50) in data set [2] of 6720 nM. For the same molecule, in the data set listed under Homo sapiens, the Ratio IC50 was over 15.
As to `COc1ccc2c(=S)cc(-c3ccc(C)cc3)oc2c1`, the inhibition (in general, the share of the control response that was lost under treatment) at 100 µM in data set [1] amounted to 40%. In data set [2], this molecule displayed a half-inhibitory concentration (IC50) of 7610 nM. Also, the Ratio IC50 in the data set listed under Homo sapiens is over 13.
For the molecule `COc1ccc2c(c1)O[C@H](c1ccc(F)cc1)CC2=O`, the “inhibition (INH)” value in data set [1] is listed as “Not Active”. For the same molecule, the midpoint of inhibition in data set [2], the IC50, lay at 160 nM. Also, the Ratio IC50 in the data set filed under Homo sapiens is over 625.
Regarding `COc1ccc(-c2cc(=O)c3ccc(C)cc3o2)cc1`, the inhibition at 100 µM in data set [1] and in data set [3] was 40% throughout.
With `Cc1ccc([C@H]2CC(=O)c3ccc(C)cc3O2)cc1`, the “inhibition (INH)” value in data set [1] is listed as “Not Active”. In data set [2], the IC50 was determined as 530 nM. For the same molecule, the Ratio IC50 in the data set listed under Homo sapiens is over 189.
Consider `Cc1ccc(-c2cc(=O)c3ccc(F)cc3o2)cc1`, for which the “inhibition (INH)” value in data set [1] was “Not Active”. This molecule also had an IC50 in data set [2] of 4330 nM. The Ratio IC50 in the data set listed under Homo sapiens is over 23.
As to `COc1ccc(-c2cc(=O)c3ccc(F)cc3o2)cc1`, in data set [1], the inhibition at 100 µM was found to be 40%. Besides, inhibition in data set [2] was half-maximal at 1340 nM (IC50). The Ratio IC50 in the data set filed under Homo sapiens was over 75.
For `O=c1cc(-c2ccc(F)cc2)oc2cc(F)ccc12`, in data set [1], the “inhibition (INH)” value is listed as “Not Active”.
Turning to `Fc1ccc(-c2cc(=S)c3ccc(F)cc3o2)cc1`, the “inhibition (INH)” value in data set [1] was “Not Active”. In data set [2], 6890 nM corresponded to half-maximal inhibition (IC50). The Ratio IC50 in the data set filed under Homo sapiens was over 15.
Turning to `Cc1ccc(-c2cc(=S)c3ccc(F)cc3o2)cc1`, in data set [1], the inhibition at 100 µM came out at 40%. For the same molecule, the half-inhibitory concentration (IC50) in data set [2] turned out to be 1610 nM. The Ratio IC50 in the data set filed under Homo sapiens was over 62.
For `Cc1ccc([C@@H]2CC(=O)c3ccc(C)cc3O2)cc1`, the “inhibition (INH)” value in data set [1] is “Not Active”. In data set [2], the concentration for half-maximal inhibition (IC50) amounted to 590 nM. In the data set listed under Homo sapiens, the Ratio IC50 was over 169.
On the same counts, the results for `COc1ccc2c(c1)O[C@@H](c1ccc(F)cc1)CC2=O` are “Not Active”, 200 nM and over 500.
As to `COc1ccc(-c2cc(=S)c3ccc(OC)cc3o2)cc1`, the “inhibition (INH)” value in data set [1] is recorded as “Not Active”. Also, the IC50 in data set [2] turned out to be 3340 nM. Besides, the Ratio IC50 in the data set listed under Homo sapiens was over 30.
Consider `COc1ccc(-c2cc(=S)c3ccccc3o2)cc1`, for which the inhibition at 100 µM in data set [1] was 40%. The concentration for half-maximal inhibition (IC50) in data set [2] is 480 nM. For the same molecule, the Ratio IC50 in the data set filed under Homo sapiens is over 208.
Consider `COc1ccc2c(=S)cc(-c3ccccc3)oc2c1`, for which, in data set [1], the “inhibition (INH)” value was “Not Active”. Besides, the inhibition at 100 µM in data set [3] was found to be 40%.
On the same counts, the results for `COc1ccc2c(=S)cc(-c3ccc(F)cc3)oc2c1` are “Not Active” and 40%.
Regarding `COc1ccc(C2CC(=O)c3ccccc3O2)cc1` (racemic), the “inhibition (INH)” value in data set [1] is “Not Active”. The molecule further had a 50% inhibitory concentration (IC50) in data set [2] of 2200 nM. The Ratio IC50 in the data set listed under Homo sapiens is over 45.
`Cc1ccc(C2CC(=O)c3ccccc3O2)cc1` (racemic): the “inhibition (INH)” value in data set [1] is given as “Not Active”. Also, in data set [2], the IC50 was 2070 nM. Besides, the Ratio IC50 in the data set listed under Homo sapiens is over 48.
Taken in the same sequence, the figures for `O=C1CC(c2ccccc2)Oc2cc(F)ccc21` (racemic) were “Not Active”, 3770 nM and over 27.
As for `COc1ccc(C2CC(=O)c3ccc(F)cc3O2)cc1` (racemic), the “inhibition (INH)” value in data set [1] is “Not Active”. For the same molecule, the half-maximal inhibitory concentration (IC50) in data set [2] amounted to 170 nM. The Ratio IC50 in the data set filed under Homo sapiens is over 588.
As for `COc1ccc2c(c1)OC(c1ccc(F)cc1)CC2=O` (racemic), in data set [1], the “inhibition (INH)” value is reported as “Not Active”. Also, the IC50 in data set [2] is 170 nM. The Ratio IC50 in the data set listed under Homo sapiens was over 588.
Regarding `COc1ccc(C2CC(=O)c3ccc(C)cc3O2)cc1` (racemic), the “inhibition (INH)” value in data set [1] is “Not Active”. This molecule returned an IC50 in data set [2] of 3350 nM. Moreover, the Ratio IC50 in the data set filed under Homo sapiens is over 30.
On to `O=C1CC(c2ccc(F)cc2)Oc2cc(F)ccc21` (racemic), for which, in data set [1], the “inhibition (INH)” value is given as “Not Active”. This molecule also yielded an IC50 in data set [2] of 670 nM. Further, the Ratio IC50 in the data set listed under Homo sapiens is over 149.
Turning to `Cc1ccc(C2CC(=O)c3ccc(F)cc3O2)cc1` (racemic), the “inhibition (INH)” value in data set [1] is recorded as “Not Active”. This molecule also registered a half-inhibitory concentration (IC50) in data set [2] of 160 nM. Also, the Ratio IC50 in the data set filed under Homo sapiens was over 625.
For the molecule `Cc1ccc2c(c1)OC(c1ccccc1)CC2=O` (racemic), in data set [1], the “inhibition (INH)” value is reported as “Not Active”. Besides, the IC50 in data set [2] stood at 3620 nM. The Ratio IC50 in the data set filed under Homo sapiens was over 28.
On the same counts, the results for `Cc1ccc(C2CC(=O)c3ccc(C)cc3O2)cc1` (racemic) are “Not Active”, 500 nM and over 200.
On the same counts, the results for `COc1ccc2c(c1)OC(c1ccc(C)cc1)CC2=O` (racemic) are “Not Active”, 550 nM and over 182.
As for `O=C1CC(c2ccc(F)cc2)Oc2ccccc21` (racemic), the “inhibition (INH)” value in data set [1] is listed as “Not Active”. In addition, half-maximal inhibition in data set [2] (IC50) was put at 4410 nM. Moreover, the Ratio IC50 in the data set filed under Homo sapiens was over 23.
Take `COc1ccc2c(c1)OC(c1ccccc1)CC2=O` (racemic): the “inhibition (INH)” value in data set [1] is listed as “Not Active”. The half-maximal inhibitory concentration (IC50) in data set [2] worked out at 1470 nM. The Ratio IC50 in the data set filed under Homo sapiens is over 68.
On the same counts, the results for `O=C1CC(c2ccccc2)Oc2ccccc21` (racemic) [FLAVANONE] are “Not Active”, 2870 nM and over 35.
In the case of `COc1ccc(C2CC(=O)c3ccc(OC)cc3O2)cc1` (racemic) [LIQUIRITIGENIN DIMETHYL ETHER], in data set [1], the “inhibition (INH)” value was “Not Active”. In data set [2], this molecule had a concentration for half-maximal inhibition (IC50) of 7180 nM. Moreover, the Ratio IC50 in the data set filed under Homo sapiens is over 14.
Turning to `COc1ccc(-c2cc(=O)c3ccccc3o2)cc1` [4'-METHOXYFLAVONE], in data set [1], the inhibition at 100 µM is 40%. In data set [2], this molecule came in with an IC50 of 27900 nM. Also, the Ratio IC50 in the data set listed under Homo sapiens was over 3.6.
With `COc1ccc(-c2cc(=O)c3ccc(OC)cc3o2)cc1` [4,7-DIMETHOXYFLAVONE], the “inhibition (INH)” value in data set [1] is “Not Active”. This molecule showed a half-inhibitory concentration (IC50) in data set [2] of 49700 nM. For the same molecule, the Ratio IC50 in the data set listed under Homo sapiens is over 2.
As to `O=c1cc(-c2ccccc2)oc2cc(F)ccc12` [7-FLUOROFLAVONE], the inhibition at 100 µM in data set [1] amounted to 40%. In data set [2], this molecule yielded an IC50 of 12900 nM. Further, the Ratio IC50 in the data set filed under Homo sapiens was over 7.7.
